# Active and inactive are the calls of the source. No cut-off for these calls is given here.
# Tests used:
# [1] = system: Mus musculus; assay: Antiinflammatory activity in DSS-induced C57BL/6 mouse acute colitis model assessed as lowering of disease activity index at 300 mg/kg administered by oral gavage from day 5 to day 12 measured on day 13 relative to DSS-treated control; type: functional, organism-based
# In short: (§1)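 Colitis induced in C57BL/6 mice with 2.0% (w/v) DSS in drinking water for 5 days; controls got distilled water. Saline vehicle, Pd-Ib (30, 60 or 120 mg/kg/day) or SASP (300 mg/kg/day) given by gavage through day 12. Weight, stool consistency and bleeding monitored daily. DAI combines weight-loss, stool and bleeding scores. On day 13, colon measured from ileo-cecal junction to anal verge. n = 8, mean ± SD.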
# [2] = system: Mus musculus; assay: Antiinflammatory activity in DSS-induced C57BL/6 mouse acute colitis model assessed as protection against mucosal injury at 300 mg/kg administered by oral gavage from day 5 to day 12 measured on day 13 by hematoxylin/eosin staining-based microscopic analysis; type: functional, organism-based
# In short: (§2)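 DSS colitis (2% w/v, 5 days) with daily gavage of saline, Pd-Ib (30–120 mg/kg) or SASP (300 mg/kg) through day 12; sacrifice day 13. Colons rinsed in ice-cold PBS, fixed overnight in 4% paraformaldehyde, paraffin-embedded. 5 μm sections H&E stained and graded on a 0–10 histological scale. n = 8, mean ± SD.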
# [3] = system: Mus musculus; assay: Antiinflammatory activity in DSS-induced C57BL/6 mouse acute colitis model assessed as lowering of IL-6 level at 300 mg/kg administered by oral gavage from day 5 to day 12 measured on day 13; type: functional, organism-based
# In short: (§3)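 Colon tissue from DSS-colitis mice dosed by gavage (day 13 harvest) homogenized in lysis buffer and spun at 16000g, 4 °C, 15 min. Cytokines in supernatant measured by multiplex bead immunoassay and reported as pg/mL. Protein determined by Bradford with BSA standard. n = 8, mean ± SD.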
# [4] = system: Mus musculus; assay: Antiinflammatory activity in DSS-induced C57BL/6 mouse acute colitis model assessed as lowering of IL-17A level at 300 mg/kg administered by oral gavage from day 5 to day 12 measured on day 13; type: functional, organism-based; in short: as §3
# [5] = system: RAW264.7; assay: Inhibition of LPS-induced IL-6 production in mouse RAW264.7 cells at 40 ug/ml after 24 hrs by ELISA; type: functional, cell-based
# In short: (§4)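 RAW264.7 cells incubated 24 h with Pd-Ib (0, 5, 10, 20, 40 μg/mL), with or without LPS 1 μg/mL. IL-6 in the culture supernatant quantified by ELISA.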
# [6] = system: Mus musculus; assay: Antiinflammatory activity in DSS-induced C57BL/6 mouse acute colitis model assessed as lowering of histological score at 30 to 120 mg/kg administered by oral gavage from day 5 to day 12 measured on day 13 by hematoxylin/eosin staining-based microscopic analysis; type: functional, organism-based; in short: as §2
# [7] = system: RAW264.7; assay: Inhibition of LPS-induced JNK phosphorylation in mouse RAW264.7 cells at 5 to 40 ug/ml after 24 hrs by Western blot analysis; type: cell-based
# In short: (§5)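 RAW264.7 macrophages (DMEM, 10% FBS, 37 °C, 5% CO2) treated with LPS 1 μg/mL alone or with Pd-Ib 5, 10, 20 or 40 μg/mL for 24 h. Lysates in RIPA buffer, 10% SDS-PAGE, immunoblotted for phospho and total STAT3, JNK, ERK and p38; β-actin loading control.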
# [8] = system: Mus musculus; assay: Antiinflammatory activity in DSS-induced C57BL/6 mouse acute colitis model assessed as lowering of IL-17A level administered by oral gavage from day 5 to day 12 measured on day 13; type: functional, organism-based; in short: as §3
# [9] = target: MAP kinase p38 (Mus musculus) (UniProt P47811+O08911+Q9WUI1+Q9Z1B7); assay: Inhibition of LPS-induced p38 phosphorylation in mouse RAW264.7 cells at 5 to 40 ug/ml after 24 hrs by Western blot analysis; type: cell-based; in short: as §5
# [10] = system: Mus musculus; assay: Antiinflammatory activity in DSS-induced C57BL/6 mouse acute colitis model assessed as lowering of IL-6 level administered by oral gavage from day 5 to day 12 measured on day 13; type: functional, organism-based; in short: as §3
# [11] = target: Signal transducer and activator of transcription 3 (Mus musculus) (UniProt P42227); assay: Inhibition of LPS-induced STAT3 phosphorylation in mouse RAW264.7 cells at 20 ug/ml after 12 hrs by Western blot analysis; type: cell-based
# In short: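 RAW264.7 cells given LPS 1 μg/mL with or without Pd-Ib 20 μg/mL for 0–24 h, then harvested and lysed. p-STAT3 and β-actin detected by Western blot.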
# [12] = system: RAW264.7; assay: Inhibition of LPS-induced ERK phosphorylation in mouse RAW264.7 cells at 5 to 40 ug/ml after 24 hrs by Western blot analysis; type: cell-based; in short: as §5
# [13] = system: Mus musculus; assay: Antiinflammatory activity in DSS-induced C57BL/6 mouse acute colitis model assessed as attenuation of shortening of colon length at 60 to 120 mg/kg administered by oral gavage from day 5 to day 12 measured on day 13; type: functional, organism-based; in short: as §1
# [14] = system: Mus musculus; assay: Downregulation of elevated p-p38 level in colon homogenate of DSS-induced C57BL/6 mouse acute colitis model administered by oral gavage from day 5 to day 12 measured on day 13 by Western blot analysis; type: functional, organism-based
# In short: (§6)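 Colonic tissue extracts from DSS-colitis mice gavaged through day 12 and sacrificed day 13. Lysed in RIPA buffer (pH 7.4) with phosphatase/protease inhibitors, run on 10% SDS-PAGE and immunoblotted for STAT3, p-STAT3, p38 and p-p38. Blots stripped and reprobed for β-actin as loading control.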
# [15] = system: Mus musculus; assay: Antiinflammatory activity in DSS-induced C57BL/6 mouse acute colitis model assessed as lowering of IFN-gamma level administered by oral gavage from day 5 to day 12 measured on day 13; type: functional, organism-based; in short: as §3
# [16] = system: Mus musculus; assay: Antiinflammatory activity in DSS-induced C57BL/6 mouse acute colitis model assessed as lowering of TNF-alpha level administered by oral gavage from day 5 to day 12 measured on day 13; type: functional, organism-based; in short: as §3
# [17] = system: Mus musculus; assay: Antiinflammatory activity in DSS-induced C57BL/6 mouse acute colitis model assessed as increase of IL-10 level at 30 to 120 mg/kg administered by oral gavage from day 5 to day 12 measured on day 13 relative to DSS-treated control; type: functional, organism-based
# [18] = system: Mus musculus; assay: Downregulation of elevated p-STAT3 level in colon homogenate of DSS-induced C57BL/6 mouse acute colitis model administered by oral gavage from day 5 to day 12 measured on day 13 by Western blot analysis; type: functional, organism-based; in short: as §6
# [19] = system: Mus musculus; assay: Antiinflammatory activity in DSS-induced C57BL/6 mouse acute colitis model assessed as protection against mucosal injury at 120 mg/kg administered by oral gavage from day 5 to day 12 measured on day 13 by hematoxylin/eosin staining-based microscopic analysis; type: functional, organism-based; in short: as §2
# [20] = system: Mus musculus; assay: Antiinflammatory activity in DSS-induced C57BL/6 mouse acute colitis model assessed as increase of IL-4 level at 30 to 120 mg/kg administered by oral gavage from day 5 to day 12 measured on day 13 relative to DSS-treated control; type: functional, organism-based; in short: as §3
# [21] = system: Mus musculus; assay: Antiinflammatory activity in DSS-induced C57BL/6 mouse acute colitis model assessed as lowering of MPO activity in colon homogenate at 30 to 120 mg/kg administered by oral gavage from day 5 to day 12 measured on day 13; type: functional, organism-based
# In short: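 Mice given DSS colitis and gavage treatment as above, sacrificed day 13. MPO activity in colon homogenate taken from the rate of optical density change; one unit gives an OD change of 1.0/min at 25 °C. Normalized to colon wet weight, expressed as units/mg tissue. n = 8.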
# [22] = system: Mus musculus; assay: Antiinflammatory activity in DSS-induced C57BL/6 mouse acute colitis model assessed as reduction in loss of body weight at 120 mg/kg administered by oral gavage after 9 days of induction; type: functional, organism-based; in short: as §1
# [23] = system: Mus musculus; assay: Antiinflammatory activity in DSS-induced C57BL/6 mouse acute colitis model assessed as lowering of disease activity index at 120 mg/kg administered by oral gavage from day 5 to day 12 measured on day 13 relative to DSS-treated control; type: functional, organism-based; in short: as §1
# [24] = system: Mus musculus; assay: Antiinflammatory activity in DSS-induced C57BL/6 mouse acute colitis model assessed as lowering of NO production at 30 to 120 mg/kg administered by oral gavage from day 5 to day 12 measured on day 13 by Griess assay; type: functional, organism-based
# In short: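 On day 13 after DSS colitis and gavage dosing, frozen colon weighed and homogenized in 0.5% hexadecyltrimethylammonium bromide (100 mg tissue/mL). Spun at 16000g, 4 °C, 15 min. Supernatant nitrite measured with Griess reagent. n = 8, mean ± SD.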
# [25] = system: RAW264.7; assay: Inhibition of LPS-induced IL-6 production in mouse RAW264.7 cells at 5 to 20 ug/ml after 24 hrs by ELISA; type: functional, cell-based; in short: as §4
# [26] = target: Signal transducer and activator of transcription 3 (Mus musculus) (UniProt P42227); assay: Inhibition of LPS-induced STAT3 phosphorylation in mouse RAW264.7 cells at 40 ug/ml after 24 hrs by Western blot analysis; type: cell-based; in short: as §5
# [27] = system: Mus musculus; assay: Antiinflammatory activity in DSS-induced C57BL/6 mouse acute colitis model assessed as reduction in loss of body weight at 30 to 60 mg/kg administered by oral gavage after 9 days of induction; type: functional, organism-based; in short: as §1
# Sequence of Signal transducer and activator of transcription 3 (Mus musculus) (P42227 whole entry): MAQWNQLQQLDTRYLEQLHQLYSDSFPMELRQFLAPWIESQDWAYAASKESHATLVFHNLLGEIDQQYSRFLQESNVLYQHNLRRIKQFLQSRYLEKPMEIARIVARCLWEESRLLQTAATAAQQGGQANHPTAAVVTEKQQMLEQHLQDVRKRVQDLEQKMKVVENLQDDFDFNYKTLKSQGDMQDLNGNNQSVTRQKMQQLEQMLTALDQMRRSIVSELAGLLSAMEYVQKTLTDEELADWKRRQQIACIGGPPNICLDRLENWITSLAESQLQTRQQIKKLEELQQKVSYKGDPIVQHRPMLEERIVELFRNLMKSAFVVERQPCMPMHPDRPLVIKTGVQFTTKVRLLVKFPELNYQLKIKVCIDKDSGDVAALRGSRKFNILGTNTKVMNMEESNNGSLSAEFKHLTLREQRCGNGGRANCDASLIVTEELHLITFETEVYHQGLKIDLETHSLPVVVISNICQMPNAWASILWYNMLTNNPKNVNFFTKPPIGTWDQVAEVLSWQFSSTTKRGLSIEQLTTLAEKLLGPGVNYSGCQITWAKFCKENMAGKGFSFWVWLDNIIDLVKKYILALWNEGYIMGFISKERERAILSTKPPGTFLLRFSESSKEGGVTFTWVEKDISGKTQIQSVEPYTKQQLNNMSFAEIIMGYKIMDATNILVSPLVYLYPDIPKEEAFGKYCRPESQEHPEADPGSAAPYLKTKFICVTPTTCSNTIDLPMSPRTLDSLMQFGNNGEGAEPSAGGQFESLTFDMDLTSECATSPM
smiles,measurement,setting,value
O=C(O)c1cc(/N=N/c2ccc(S(=O)(=O)Nc3ccccn3)cc2)ccc1O,Activity,[1],Active
same,Activity,[2],Active
same,Activity,[3],Active
same,Activity,[4],Active
C/C=C(/C)C(=O)O[C@H]1C(=O)c2c(ccc3ccc(=O)oc23)OC1(C)C,inhibition,[5],inactive
same,Activity,[6],Active
same,inhibition,[7],Active
same,Activity,[8],Dose-dependent effect
same,inhibition,[9],Active
same,Activity,[10],Dose-dependent effect
same,inhibition,[11],Active
same,inhibition,[12],inactive
same,Activity,[13],Active
same,Activity,[14],Dose-dependent effect
same,Activity,[15],Dose-dependent effect
same,Activity,[16],Dose-dependent effect
same,Activity,[17],inactive
same,Activity,[18],Dose-dependent effect
same,Activity,[19],Active
same,Activity,[20],Active
same,Activity,[21],Active
same,Activity,[22],Active
same,Activity,[23],Active
same,Activity,[24],Active
same,inhibition,[25],Active
same,inhibition,[26],Active
same,Activity,[27],inactive

# — ChEMBL document CHEMBL4477159, “Anti-inflammatory Actions of (+)-3'α-Angeloxy-4'-keto-3',4'-dihydroseselin (Pd-Ib) against Dextran Sulfate Sodium-Induced Colitis in C57BL/6 Mice” (J Nat Prod, 2016)
